Assays:
[1] = tested on: Monkey; assay: Percentage of iron clearing efficiency was measured in monkey after administration at 150 umol/kg (n=4); assay type: functional
How it was run: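 Cebus apella monkeys iron-overloaded with iv iron dextran to about 500 mg Fe/kg, at least 60 days before use. Single po dose of 150 µmol/kg as solution or suspension in 40% Cremophor RH-40/water. Stool and urine collected every 24 h, from 4 days before dosing to 5 days after. Iron measured by flame atomic absorption. ICE = (2-day post-dose iron minus mean 4-day baseline) / theoretical excretion × 100. Mean ± SEM.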

[2] = Lipophilicity (Log Papp) was measured at pH 7.4; Activity expressed as the log of the fraction in the octanol layer; assay type: physicochemical; details: octanol/aqueous phase
How it was run: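 Shake-flask octanol/water distribution at pH 7.4 in 50 mM TRIS buffer, uncorrected for partial ionization. Quadruplicate samples shaken with 1-octanol overnight, layers left to settle 1-2 h before separation. Room temperature (22-24 °C), UV spectrometric read-out, value given as log of fraction in octanol layer.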

| Compound | Activity [1] | log fraction in octanol layer [2] |
| --- | --- | --- |
| O=C(O)[C@H]1CSC(c2ccc(O)cc2O)=N1 | 4.2% | -1.33 |
| COc1ccc(C2=N[C@@H](C(=O)O)CS2)c(O)c1 | 16.2% | -0.89 |
| O=C(O)[C@H]1CSC(c2cccc(O)c2O)=N1 | 5.8% | -1.67 |
| COc1cccc(C2=N[C@@](C)(C(=O)O)CS2)c1O | 22.5% | -1.12 |
| C[C@]1(C(=O)O)CSC(c2ccc(O)cc2O)=N1 [DEFERITRIN] | 13.4% | -1.05 |
| COc1cccc(C2=N[C@@H](C(=O)O)CS2)c1O | 15.5% | -1.52 |
| C[C@]1(C(=O)O)CSC(c2cccc(O)c2O)=N1 | 23.1% | -1.17 |
| COc1ccc(C2=N[C@@](C)(C(=O)O)CS2)c(O)c1 | 24.4% | -0.7 |
